Compound activity deposited in PubChem BioAssay by several laboratories.
Sampled rows, rich in hits. Any-hit rate of the full collection: about 3.1%.
UBC13 polyUb: UBC13 polyubiquitin chain formation inhibitors, primary screen, biochemical, TR-FRET, uHTS. Ubiquitin-conjugating enzyme E2 N (Homo sapiens), P61088. inhibition, % at 20 µM. actives 0.47% (n = 330,000); in the data active means inhibition above about 45%, passing the limit was not always enough; inconclusive means no clear call, values can overlap the other calls
MEKK2wt PB1 HTS: modulators of MEK5 binding to wildtype MEKK2, primary screen, biochemical, multiplex bead flow cytometry, Alexa488-MEK5 | Mitogen-activated protein kinase kinase kinase 2 (Homo sapiens), Q9Y2U5 | Alexa488-MEK5 binding to MEKK2 WT; actives lie on both sides | actives 1.1% (n = 290,000) | binding response (% of control), % at 10 µM; in the data active means binding response below about 67% or above about 130%; inconclusive means no clear call, values can overlap the other calls; inactive means in between
MEKK3 PB1 HTS: modulators of MEKK3-MEK5 PB1 binding, primary screen, biochemical, wildtype MEKK3, multiplex bead flow cytometry, Alexa488-MEK5. Mitogen-activated protein kinase kinase kinase 3 (Homo sapiens), Q99759. bead-based flow cytometry, Alexa488-MEK5 binding to MEKK3; actives lie on both sides; 0 = blocked by unlabeled MEK5, 100 = vehicle. actives 1.4% (n = 290,000). binding response (% of control), % at 10 µM;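 active means binding response more than 3 SD above or below the average of its plate-row segment, actives on both sides; inconclusive means wells at one plate position flagged as instrument error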;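 further: Alexa488 bead fluorescence after subtracting the streptavidin-only scavenger bead signal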
Target sequence (Q99759 whole entry, looked up): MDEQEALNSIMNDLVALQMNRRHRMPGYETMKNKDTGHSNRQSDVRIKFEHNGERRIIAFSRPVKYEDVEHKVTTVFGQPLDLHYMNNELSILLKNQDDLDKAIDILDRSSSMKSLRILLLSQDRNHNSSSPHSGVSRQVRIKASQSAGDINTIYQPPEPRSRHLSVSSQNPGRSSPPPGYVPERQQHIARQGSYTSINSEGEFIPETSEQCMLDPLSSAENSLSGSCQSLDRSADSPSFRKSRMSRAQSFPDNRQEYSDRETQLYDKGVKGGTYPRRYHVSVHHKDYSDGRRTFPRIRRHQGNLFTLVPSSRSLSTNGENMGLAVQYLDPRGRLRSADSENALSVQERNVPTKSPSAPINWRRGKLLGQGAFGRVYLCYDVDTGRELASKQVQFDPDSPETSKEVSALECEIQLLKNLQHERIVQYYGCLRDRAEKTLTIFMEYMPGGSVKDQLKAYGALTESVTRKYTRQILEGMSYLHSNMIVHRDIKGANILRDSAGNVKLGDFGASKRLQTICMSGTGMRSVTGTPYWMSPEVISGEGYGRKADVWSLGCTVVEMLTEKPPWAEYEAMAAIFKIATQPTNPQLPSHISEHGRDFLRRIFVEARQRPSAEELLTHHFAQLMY
MEKK2 mut-MEK5: MEK5 binding signal on mutant MEKK2 PB1, primary screen, biochemical, multiplex bead flow cytometry, Alexa488-MEK5. Alexa488-MEK5 binding to MEKK2 mutant. percent response, % at 10 µM. actives 0.35% (n = 290,000); in the data active means percent response above about 24%, passing the limit was not always enough
PREPL inh: PREPL enzyme inhibitors, primary screen, biochemical, fluorescence polarization; inhibition, % at 5.96 µM; Prolyl endopeptidase-like (Homo sapiens), Q4J6C6; AID 2751, 2010; actives 0.68% (n = 320,000); recombinant PREPL, fluorescence polarization activity-based probe; in the data active means inhibition above about 43%;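 further: 0% = enzyme with DMSO and 100% = wells lacking enzyme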
Apaf1 inhib: inhibitors of human Apaf-1 apoptosome, primary screen, biochemical, DEVD-Rh110 fluorescence, uHTS. Apoptotic protease-activating factor 1 (Homo sapiens), O14727. reconstituted apoptosome caspase-3 activity. inhibition, % at 20 µM. actives 0.71% (n = 330,000); active means inhibition of at least 40% at 20 µM;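 further: plate controls were DMSO wells for no effect and DEVD-CHO caspase inhibitor wells for full effect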
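Assay system: Apoptosome proteins | Medium: pH 7.5 Hepes buffer with CHAPS, BSA, DTT | Also added: Cytochrome c and DEVD-Rh110 substrate | Times: 30 min plus 50 min, RT | Detection: Rhodamine 110 fluorescence at Ex 480/Em 540 nm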
Apaf-1 inh conf2: Apaf-1 inhibitors, single-dose retest, confirmation, biochemical, fluorescence, DEVD-Rh110, 20 µM; reconstituted apoptosome, caspase-3 DEVD-Rh110 fluorescence; AID 504614, 2011; shares compounds with Apaf1 inhib; actives 25% (n = 1,800); inhibition, % at 20 µM;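 active means mean inhibition of at least 40% at 20 µM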;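 further: plate controls were DMSO wells for no effect and DEVD-CHO caspase inhibitor control wells for full effect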
Rh110 interf inh: Rh110 fluorescence interference by putative Apaf-1 inhibitors, confirmation, artefact control for Apaf-1 inhibitor project, biochemical, 20 µM; shares compounds with Apaf1 inhib; quenched caspase reaction; activation (fluorescence interference), % at 20 µM; 1,800 tested, under 10 active; AID 504615, 2011;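 active means signal rise of 40% or more at 20 µM, treated as a fluorescence artifact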
Apaf1 inh interf: fluorescence interference of Apaf-1 inhibitor hits, dose response, artefact control for Apaf-1 inhibitor project | shares compounds with Apaf1 inhib | fluorescence interference counterscreen, Apaf-1 assay format | IC50, µM | 460 tested, under 10 active | AID 588538, 2011; call rule not given here
Starred values were filed as active, the others as inactive; ? = inconclusive; . = not tested or not shown.

SMILES	UBC13 polyUb	MEKK2wt PB1 HTS	MEKK3 PB1 HTS	MEKK2 mut-MEK5	PREPL inh	Apaf1 inhib	Apaf-1 inh conf2	Rh110 interf inh	Apaf1 inh interf
Cc1ccc(S(=O)(=O)/N=C2\C(=O)c3ccccc3C([O-])=C2n2cc[n+](CCC(C)C)c2)cc1	-98	93	90	-3	18	57*	68*	3	>100
COC(=O)C1=C(C(=O)OC)[C@@H]2N(C)c3ccccc3[C@@]23C[C@@H](C(=O)OC)N=C3N1	4	93	95	2	1	-1	.	.	.
O=C1C(Cl)=C(NCCN2CCOCC2)C(=O)c2ccccc21	-283	106	105	3	2	46*	47*	2	>100
COc1cc(OC)c2c(-c3ccccc3)cc(=O)oc2c1C(CC(=O)N1CCOCC1)c1ccc(N(C)C)cc1 (centres undefined)	3	99	102	1	4	13	.	.	.
CCOc1cc(/C=C2/C(=O)N(c3ccccc3)N=C2C)ccc1OC(=O)c1cccs1	-67	97	103	2	54*	69*	33	4	.
CCN(CC)c1ccc(N=C2C(=O)Nc3ccccc32)cc1	-20	94	98	-1	24	47*	15	1	.
C[n+]1cccc2c(Br)ccc([O-])c21	-88	91	89	-6	12	98*	64*	7	>100
COc1cc(Br)c(CN2C(=O)NC3(CCCCCC3)C2=O)cc1OC	-2	102	100	-3	9	13	.	.	.
CCC1C(=O)N=C(SCC(=O)Nc2nc3ccccc3s2)NC1=O (centres undefined)	1	97	96	-2	-3	70*	2	9	.
O=[N+]([O-])c1cccc(Nc2nc(Cl)nc(Cl)n2)c1	-2	98	106	6	-3	0	.	.	.
COc1ccc(C(=O)C[n+]2cc(Br)cc3ccccc32)cc1[N+](=O)[O-]	0	99	100	10	26	23	.	.	.
COc1cccc(-c2[nH]nc3c2C(c2ccsc2)C(C#N)=C(N)O3)c1 (centres undefined)	-28	96	96	0	13	60*	11	4	.
Nc1ccc(N(CCO)CCO)cc1	-42	96	92	-4	16	84*	46*	3	>100
C/C(CCc1ccco1)=N\NC(=O)CNc1cccc2ccccc12	12	101	99	-4	17	-8	.	.	.
Cc1sc2ncnc(NC3CCN(Cc4ccccc4)CC3)c2c1C	3	89	91	-5	10	-8	.	.	.
CN(C)c1ccc(C(=S)N2CCN(S(=O)(=O)c3ccccc3)CC2)cc1	-9	95	98	-9	10	-1	.	.	.
CC1=NN(c2cccc(Cl)c2)C(=O)C1	-13	106	102	0	4	75*	21	6	.
N#CCC(=O)N/N=C\c1cc(Br)ccc1OC/C=C/c1ccccc1	2	96	103	-3	.	21	.	.	.
N#Cc1cccc(NC(=O)CCNS(=O)(=O)c2ccc3[nH]c(=O)oc3c2)c1	1	108	105	12	11	-2	.	.	.
CCC(CO)Oc1cc(NCc2ccccc2OC)c2ncn(C(C)C)c2c1 (centres undefined)	-14	.	.	.	26	61*	33	-1	.
Nc1ccc2nc(-c3ccccc3)c(-c3ccccc3)nc2c1	-36	101	102	0	17	65*	28	7	.
CC(C)C(NC(=O)c1c(F)cccc1F)C(=O)NCc1ccc(S(=O)(=O)N2CCOCC2)cc1 (centres undefined)	0	.	.	.	5	-5	.	.	.
COc1ccc(OC)c(-c2cc(C3CCN(C(=O)OC(C)(C)C)CC3)[nH]n2)c1	-3	103	100	1	8	21	.	.	.
C=CCn1c(COc2cccc(C)c2)nnc1SC(C)C(=O)NC1CC1 (centres undefined)	26	.	.	.	-5	41*	47*	6	>100
COc1ccc(C2=NN(c3ccccc3)C(=O)/C2=C\c2ccc(O)c(OC)c2)cc1	-144	105	120	-2	-3	90*	17	4	.
SMILES	UBC13 polyUb	MEKK2wt PB1 HTS	MEKK3 PB1 HTS	MEKK2 mut-MEK5	PREPL inh	Apaf1 inhib	Apaf-1 inh conf2	Rh110 interf inh	Apaf1 inh interf
CCn1c(=O)cc(SCC(=O)NCCCN2CCC(C)CC2)c2ccccc21	22	100	102	0	22	6	.	.	.
Cc1[nH]n(-c2ccccc2)c(=O)c1C(C[N+](=O)[O-])c1ccccc1Cl (centres undefined)	-34	104	107	9	3	79*	38	10	.
O=C(C1CCCN(S(=O)(=O)c2cnc[nH]2)C1)N1CCN(Cc2ccccc2)CC1 (centres undefined)	-4	102	99	3	-9	40*	3	43*	.
CCCCNC1=CC(=O)C(=O)c2ccccc21	-133	90	106	-11	4	96*	84*	3	>100
CCC(C)Sc1ccc(-c2nc3cnccn3c2NC2CCCCC2)cc1 (centres undefined)	39	.	.	.	27	45*	32	19	.
O=C(CSc1nnc(COc2ccccc2)n1Cc1ccco1)c1ccc(F)cc1	9	102	103	2	-22	31	.	.	.
O=C1c2ccccc2-c2nnc(-c3ccccc3)cc21	-43	99	91	-4	9	71*	18	7	.
CCCN(CC(=O)Nc1ccccc1C)C(=O)COc1ccc2c(c1)CCC2	14	114	106	9	2	60*	37	5	.
Cc1cccc(-c2cc3c(nn2)-c2ccccc2C3=O)c1	-26	99	100	3	24	91*	13	10	.
CCOCCCNC(=O)c1cc2c(=O)n(CC)c3ccccc3c2s1	26	103	103	3	3	3	.	.	.
Nc1ccc2nn(-c3ccc(F)cc3)nc2c1	-2	105	105	2	9	88*	24	-4	.
CN1CCN(CCC(=O)N2c3ccccc3Sc3ccc(C(F)(F)F)cc32)CC1	-2	105	98	2	1	4	.	.	.
Cc1ccccc1CSCC(=O)Nc1ccccc1Br	-3	104	100	3	-1	17	.	.	.
